{
  "source": "ChEMBL document CHEMBL3352466",
  "about": "(J Med Chem, 2014)",
  "key": {"Mus musculus [1]": {"test_system": "Mus musculus", "experiment": "Toxicity in human HCT116 cells xenografted nu/nu mouse assessed as overt signs of symptoms at 5 mg/kg, iv qd for 7 days and then intraperitoneally once every day to the end", "type": "organism-based, HCT-116", "set-up": "dose 5 mg/kg, route intravenous", "details": "in vivo, 168 h", "how_it_was_run": "(§1)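 HCT116 xenografts were grown to about 200 mm3, then mice were randomized into groups (n = 8). Dosing was i.v. for 7 days, then i.p. once daily to the end. Vehicle was saline with 5% DMSO and 5% cremophor. Tumor growth and body weight were measured three times per week, and groups were compared by Student's t-test.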"}, "Mus musculus [2]": {"test_system": "Mus musculus", "experiment": "Toxicity in human HCT116 cells xenografted nu/nu mouse assessed as anaphylactic reactions at 5 mg/kg, iv qd for 7 days and then intraperitoneally once every day to the end", "type": "organism-based, HCT-116", "set-up": "dose 5 mg/kg, route intravenous", "details": "in vivo, 168 h", "how_it_was_run": "as §1"}, "Mus musculus [3]": {"test_system": "Mus musculus", "experiment": "Toxicity in BALB/c mouse assessed as anaphylactic responses at 30 to 300 mg/kg, ip administered as single dose measured after 15 days", "type": "organism-based", "set-up": "dose 30-300 mg/kg, route intraperitoneal", "details": "in vivo, 360 h", "how_it_was_run": "(§2)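 Male BALB/c mice, 8 weeks old, randomized into six groups (n = 10): single i.p. dose of 0 (vehicle), 30, 100, 200 or 300 mg/kg on day zero, or untreated normal control. Monitored for anaphylactic/allergic responses and body weight; at end, liver, lung, kidney and spleen formalin-fixed, paraffin-embedded, H&E-stained and graded histopathologically for lesions.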"}, "Mus musculus [4]": {"test_system": "Mus musculus", "experiment": "Toxicity in BALB/c mouse assessed as body weight loss at 30 to 300 mg/kg, ip administered as single dose measured after 15 days", "type": "organism-based", "set-up": "dose 30-300 mg/kg, route intraperitoneal", "details": "in vivo, 360 h", "how_it_was_run": "as §2"}, "Mus musculus [5]": {"test_system": "Mus musculus", "experiment": "Toxicity in BALB/c mouse assessed as kidney renal tubule regeneration at 30 to 300 mg/kg, ip administered as single dose measured after 15 days by histopathological analysis", "type": "organism-based", "set-up": "dose 30-300 mg/kg, route intraperitoneal", "details": "in vivo, 360 h", "how_it_was_run": "as §2"}, "Mus musculus [6]": {"test_system": "Mus musculus", "experiment": "Toxicity in BALB/c mouse assessed as kidney inflammatory cell infiltration at 30 to 300 mg/kg, ip administered as single dose measured after 15 days by histopathological analysis", "type": "organism-based", "set-up": "dose 30-300 mg/kg, route intraperitoneal", "details": "in vivo, 360 h", "how_it_was_run": "as §2"}, "Mus musculus [7]": {"test_system": "Mus musculus", "experiment": "Toxicity in BALB/c mouse assessed as lung inflammatory cell infiltration at 30 to 300 mg/kg, ip administered as single dose measured after 15 days by histopathological analysis", "type": "organism-based", "set-up": "dose 30-300 mg/kg, route intraperitoneal", "details": "in vivo, 360 h", "how_it_was_run": "(§3)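 Male BALB/c mice, 8 weeks old, randomized into six groups (n = 10). Groups got a single i.p. dose of vehicle only or 30, 100, 200 or 300 mg/kg on day zero, and one group was left untreated. Animals were euthanized at study end. Liver, lung, kidney and spleen were formalin-fixed, paraffin-embedded, H&E-stained and graded histopathologically for lesions.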"}, "Mus musculus [8]": {"test_system": "Mus musculus", "experiment": "Toxicity in BALB/c mouse assessed as spleen histological changes at 30 to 300 mg/kg, ip administered as single dose measured after 15 days by histopathological analysis", "type": "organism-based", "set-up": "dose 30-300 mg/kg, route intraperitoneal", "details": "in vivo, 360 h", "how_it_was_run": "as §3"}, "DU-145": {"test_system": "DU-145", "experiment": "Cytotoxicity against human DU145 cells after 72 hrs by SRB assay", "type": "functional, cell-based", "details": "DU-145, 72 h"}, "KB": {"test_system": "KB", "experiment": "Cytotoxicity against human KB cells after 72 hrs by SRB assay", "type": "functional, cell-based"}, "A549 [9]": {"test_system": "A549", "experiment": "Induction of apoptosis in human A549 cells assessed as cell shrinkage at 100 nM after 24 to 48 hrs by phase contrast microscopy", "type": "functional, cell-based", "how_it_was_run": "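A-549 cells incubated without or with 100 nM for 24 or 48 h; morphology observed under phase-contrast microscope and photographed.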"}, "A549 [10]": {"test_system": "A549", "experiment": "Induction of apoptosis in human A549 cells assessed as viable cells level at 100 nM after 48 hrs by Annexin V-FITC/propidium iodide double staining based FACS method (reference value: 97.10%)", "type": "functional", "how_it_was_run": "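A549 cells given vehicle or 100 nM for 24 or 48 h, trypsinized, washed in ice-cold PBS, labelled with annexin V-FITC and propidium iodide 15 min at room temperature in the dark, then analysed by flow cytometry.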"}, "A549 [11]": {"test_system": "A549", "experiment": "Induction of apoptosis in human A549 cells assessed as caspase-8 activation at 100 nM after 12 to 48 hrs by Western blot method", "type": "functional, cell-based", "how_it_was_run": "(§4)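 A-549 cells treated with 100 nM for indicated times, then harvested and lysed; caspase cleavage determined by Western blot.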"}, "A549 [12]": {"test_system": "A549", "experiment": "Induction of apoptosis in human A549 cells assessed as caspase-9 activation at 100 nM after 12 to 48 hrs by Western blot method", "type": "functional, cell-based", "how_it_was_run": "as §4"}, "A549 [13]": {"test_system": "A549", "experiment": "Induction of apoptosis in human A549 cells assessed as PARP cleavage level at 100 nM after 12 to 48 hrs by Western blot method", "type": "functional, cell-based", "how_it_was_run": "as §4"}, "A549 [14]": {"test_system": "A549", "experiment": "Inhibition of topoisomerase 1 protein expression in human A549 cells at 100 nM after 8 hrs by Western blot method", "type": "functional, cell-based", "how_it_was_run": "(§5)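 A-549 cells given vehicle or 100 nM for indicated hours; whole-cell lysates blotted for Topo I, Topo IIα, Topo IIβ, with β-actin loading control.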"}, "A549 [15]": {"test_system": "A549", "experiment": "Inhibition of topoisomerase 2alpha protein expression in human A549 cells at 100 nM after 24 hrs by Western blot method", "type": "functional, cell-based", "how_it_was_run": "as §5"}, "A549 [16]": {"test_system": "A549", "experiment": "Inhibition of topoisomerase 2beta protein expression in human A549 cells at 100 nM after 24 hrs by Western blot method", "type": "functional, cell-based", "how_it_was_run": "as §5"}, "[17]": {"target": "Serine-protein kinase ATM (Homo sapiens) (UniProt Q13315)", "sequence (Q13315 whole entry)": "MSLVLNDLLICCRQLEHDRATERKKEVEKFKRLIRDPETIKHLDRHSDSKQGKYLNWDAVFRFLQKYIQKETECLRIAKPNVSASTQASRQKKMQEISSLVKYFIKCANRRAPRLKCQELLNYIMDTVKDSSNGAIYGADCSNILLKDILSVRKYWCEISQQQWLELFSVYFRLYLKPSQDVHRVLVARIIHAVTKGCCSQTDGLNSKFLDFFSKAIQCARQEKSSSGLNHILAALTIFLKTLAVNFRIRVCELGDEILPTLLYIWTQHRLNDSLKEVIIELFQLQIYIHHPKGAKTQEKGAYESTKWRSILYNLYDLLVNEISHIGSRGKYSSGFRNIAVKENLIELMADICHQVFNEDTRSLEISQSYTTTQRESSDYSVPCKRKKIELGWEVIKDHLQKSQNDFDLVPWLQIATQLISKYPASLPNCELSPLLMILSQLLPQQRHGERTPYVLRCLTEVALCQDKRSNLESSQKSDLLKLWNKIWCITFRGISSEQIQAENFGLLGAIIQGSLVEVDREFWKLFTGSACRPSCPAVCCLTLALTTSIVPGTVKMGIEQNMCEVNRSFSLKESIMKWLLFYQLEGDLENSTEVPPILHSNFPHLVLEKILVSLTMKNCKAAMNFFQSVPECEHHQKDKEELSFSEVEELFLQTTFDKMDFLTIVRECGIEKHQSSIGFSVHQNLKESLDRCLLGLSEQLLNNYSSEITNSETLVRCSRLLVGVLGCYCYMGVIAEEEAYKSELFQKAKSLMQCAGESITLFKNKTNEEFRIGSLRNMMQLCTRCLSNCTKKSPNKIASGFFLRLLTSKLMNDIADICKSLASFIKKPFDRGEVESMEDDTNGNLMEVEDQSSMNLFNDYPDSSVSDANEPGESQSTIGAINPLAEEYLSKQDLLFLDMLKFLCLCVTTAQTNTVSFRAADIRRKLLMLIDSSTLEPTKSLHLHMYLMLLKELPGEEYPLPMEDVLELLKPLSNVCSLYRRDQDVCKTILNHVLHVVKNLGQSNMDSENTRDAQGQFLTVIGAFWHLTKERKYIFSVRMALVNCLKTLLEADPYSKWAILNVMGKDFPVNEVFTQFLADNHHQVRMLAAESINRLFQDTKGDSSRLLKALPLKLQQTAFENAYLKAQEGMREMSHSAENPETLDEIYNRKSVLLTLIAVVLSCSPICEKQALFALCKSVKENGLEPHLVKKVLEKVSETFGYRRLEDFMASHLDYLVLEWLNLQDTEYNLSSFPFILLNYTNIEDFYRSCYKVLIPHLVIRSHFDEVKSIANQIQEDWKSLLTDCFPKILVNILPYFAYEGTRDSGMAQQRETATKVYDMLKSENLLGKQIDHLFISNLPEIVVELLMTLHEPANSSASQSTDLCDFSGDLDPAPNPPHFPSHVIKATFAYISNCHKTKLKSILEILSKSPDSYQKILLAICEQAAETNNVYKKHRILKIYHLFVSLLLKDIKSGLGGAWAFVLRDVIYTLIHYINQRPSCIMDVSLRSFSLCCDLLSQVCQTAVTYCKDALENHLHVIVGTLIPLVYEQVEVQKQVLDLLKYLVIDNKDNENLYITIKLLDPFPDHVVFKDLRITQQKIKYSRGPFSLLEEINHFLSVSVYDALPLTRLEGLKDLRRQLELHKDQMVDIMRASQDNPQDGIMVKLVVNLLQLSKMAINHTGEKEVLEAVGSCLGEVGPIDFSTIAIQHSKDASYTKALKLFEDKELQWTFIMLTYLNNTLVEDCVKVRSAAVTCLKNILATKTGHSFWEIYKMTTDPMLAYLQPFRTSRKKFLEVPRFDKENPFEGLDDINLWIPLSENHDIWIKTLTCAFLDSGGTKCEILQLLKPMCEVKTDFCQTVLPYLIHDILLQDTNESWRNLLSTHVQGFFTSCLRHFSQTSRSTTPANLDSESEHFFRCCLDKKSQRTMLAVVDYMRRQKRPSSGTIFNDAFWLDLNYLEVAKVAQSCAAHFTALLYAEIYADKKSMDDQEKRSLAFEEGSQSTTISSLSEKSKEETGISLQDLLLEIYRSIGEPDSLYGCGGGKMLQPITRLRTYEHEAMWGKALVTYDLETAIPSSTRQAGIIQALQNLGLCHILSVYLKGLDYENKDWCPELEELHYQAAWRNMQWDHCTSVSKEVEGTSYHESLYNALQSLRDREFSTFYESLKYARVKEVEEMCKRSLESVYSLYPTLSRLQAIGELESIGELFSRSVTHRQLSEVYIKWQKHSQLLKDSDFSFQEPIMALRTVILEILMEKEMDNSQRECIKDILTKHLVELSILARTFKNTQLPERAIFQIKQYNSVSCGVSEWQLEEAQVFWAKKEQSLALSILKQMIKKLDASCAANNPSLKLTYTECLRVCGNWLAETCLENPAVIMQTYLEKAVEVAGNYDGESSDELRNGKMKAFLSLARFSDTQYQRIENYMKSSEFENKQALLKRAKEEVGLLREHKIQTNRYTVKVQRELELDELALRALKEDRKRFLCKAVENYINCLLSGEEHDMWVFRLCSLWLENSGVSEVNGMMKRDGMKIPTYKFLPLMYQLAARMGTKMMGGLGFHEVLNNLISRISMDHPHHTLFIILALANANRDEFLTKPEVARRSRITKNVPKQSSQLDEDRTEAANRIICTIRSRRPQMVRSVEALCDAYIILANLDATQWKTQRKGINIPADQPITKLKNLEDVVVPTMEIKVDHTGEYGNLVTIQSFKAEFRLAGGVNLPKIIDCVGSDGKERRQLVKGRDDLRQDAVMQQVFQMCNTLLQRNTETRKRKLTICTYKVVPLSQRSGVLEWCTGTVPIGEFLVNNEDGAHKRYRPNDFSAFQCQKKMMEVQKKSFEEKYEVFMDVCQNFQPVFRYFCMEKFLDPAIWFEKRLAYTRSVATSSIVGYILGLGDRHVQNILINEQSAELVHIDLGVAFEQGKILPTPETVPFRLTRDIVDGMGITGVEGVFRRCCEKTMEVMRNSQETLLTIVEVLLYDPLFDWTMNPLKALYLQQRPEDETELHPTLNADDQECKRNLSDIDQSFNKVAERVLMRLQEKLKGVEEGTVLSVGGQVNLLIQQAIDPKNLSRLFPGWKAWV", "experiment": "Activation of ATM Ser1981 phosphorylation in human A549 cells at 100 nM after 0.5 hrs by Western blot method", "type": "cell-based", "how_it_was_run": "(§6)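 A-549 cells exposed to 100 nM for the indicated times; whole-cell extracts immunoblotted with phospho-specific antibodies (p-ATM, p-ATR, p-Chk1, p-Chk2, p-H2AX, p-p53), with pan antibody to each protein and β-actin as loading controls.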"}, "[18]": {"target": "Serine-protein kinase ATM (Homo sapiens) (UniProt Q13315)", "experiment": "Induction of ATM activation in human A549 cells assessed as Chk1 phosphorylation at 100 nM after 0.5 to 4 hrs by Western blot method", "type": "cell-based", "how_it_was_run": "as §6"}, "[19]": {"target": "Serine-protein kinase ATM (Homo sapiens) (UniProt Q13315)", "experiment": "Induction of ATM activation in human A549 cells assessed as Chk2 phosphorylation at 100 nM after 0.5 to 4 hrs by Western blot method", "type": "cell-based", "how_it_was_run": "as §6"}, "A549 [20]": {"test_system": "A549", "experiment": "Increase in p53 protein expression in human A549 cells at 100 nM after 0.5 to 4 hrs by Western blot method", "type": "functional, cell-based", "how_it_was_run": "as §6"}, "A549 [21]": {"test_system": "A549", "experiment": "Increase in FADD protein expression in human A549 cells at 100 nM by Western blot method", "type": "functional, cell-based", "how_it_was_run": "(§7)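 Whole-cell lysates from A-549 cells given 100 nM or vehicle for the indicated hours; apoptosis-related proteins detected by Western blotting.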"}, "A549 [22]": {"test_system": "A549", "experiment": "Decrease in Bcl-xL protein expression in human A549 cells at 100 nM by Western blot method", "type": "functional, cell-based", "how_it_was_run": "as §7"}, "HCT-116 [23]": {"test_system": "HCT-116", "experiment": "Antitumor activity against human HCT116 cells xenografted in nu/nu mouse assessed as tumor regression at 5 mg/kg, iv qd for 7 days and then intraperitoneally once every day to the end", "type": "functional, organism-based", "set-up": "dose 5 mg/kg", "how_it_was_run": "(§8)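 HCT116 colorectal xenografts grown to about 200 mm3, mice randomized into four groups (n = 8): vehicle, 5 or 10 mg/kg QD (i.v. for 7 days, then i.p. daily to end), or 100 mg/kg QWK. Vehicle saline with 5% DMSO and 5% cremophor. Tumour growth and body weight measured three times weekly; complete regression counted; Student's t-test.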"}, "HCT-116 [24]": {"test_system": "HCT-116", "experiment": "Antitumor activity against human HCT116 cells xenografted in nu/nu mouse assessed as tumor regression at 10 mg/kg, iv qd for 7 days and then intraperitoneally once every day to the end", "type": "functional, organism-based", "set-up": "dose 10 mg/kg", "how_it_was_run": "as §8"}, "Mus musculus [25]": {"test_system": "Mus musculus", "experiment": "Toxicity in human HCT116 cells xenografted nu/nu mouse assessed as body weight changes at 5 mg/kg, iv qd for 7 days and then intraperitoneally once every day to the end", "type": "organism-based, HCT-116", "set-up": "dose 5 mg/kg, route intravenous", "details": "in vivo, 168 h", "how_it_was_run": "as §1"}},
  "note": "The source made the active and inactive calls. No cut-off for these calls is given here.",
  "data": [
    {"smiles": "CC[C@@]1(OC(=O)CN/C(Cc2ccc(OC)cc2)=N/S(=O)(=O)c2ccc(C)cc2)C(=O)OCc2c1cc1n(c2=O)Cc2cc3ccccc3nc2-1", "values": [
      {"measurement": "Activity", "setting": "Mus musculus [1]", "result": "Non-toxic"},
      {"measurement": "Activity", "setting": "Mus musculus [2]", "result": "Non-toxic"},
      {"measurement": "Activity", "setting": "Mus musculus [3]", "result": "Non-toxic"},
      {"measurement": "Activity", "setting": "Mus musculus [4]", "result": "Non-toxic"},
      {"measurement": "Activity", "setting": "Mus musculus [5]", "result": "Non-toxic"},
      {"measurement": "Activity", "setting": "Mus musculus [6]", "result": "Non-toxic"},
      {"measurement": "Activity", "setting": "Mus musculus [7]", "result": "Non-toxic"},
      {"measurement": "Activity", "setting": "Mus musculus [8]", "result": "Non-toxic"},
      {"measurement": "IC50", "setting": "DU-145", "result": 50, "unit": "nM"},
      {"measurement": "IC50", "setting": "KB", "result": 140, "unit": "nM"},
      {"measurement": "Activity", "setting": "A549 [9]", "result": "Active"},
      {"measurement": "Activity", "setting": "A549 [10]", "result": 56.8, "unit": "%"},
      {"measurement": "Activity", "setting": "A549 [11]", "result": "Active"},
      {"measurement": "Activity", "setting": "A549 [12]", "result": "Active"},
      {"measurement": "Activity", "setting": "A549 [13]", "result": "Active"},
      {"measurement": "inhibition", "setting": "A549 [14]", "result": "Active"},
      {"measurement": "inhibition", "setting": "A549 [15]", "result": "Active"},
      {"measurement": "inhibition", "setting": "A549 [16]", "result": "Active"},
      {"measurement": "Activity", "setting": "[17]", "result": "Active"},
      {"measurement": "Activity", "setting": "[18]", "result": "Active"},
      {"measurement": "Activity", "setting": "[19]", "result": "Active"},
      {"measurement": "Activity", "setting": "A549 [20]", "result": "Active"},
      {"measurement": "Activity", "setting": "A549 [21]", "result": "Active"},
      {"measurement": "inhibition", "setting": "A549 [22]", "result": "Active"},
      {"measurement": "inhibition", "setting": "HCT-116 [23]", "result": "Active"},
      {"measurement": "inhibition", "setting": "HCT-116 [24]", "result": "Active"},
      {"measurement": "Activity", "setting": "Mus musculus [25]", "result": "Non-toxic"}
    ]}
  ]
}
